Laboratory results as given in ChEMBL document CHEMBL4145685, “Development of Second-Generation CDK2 Inhibitors for the Prevention of Cisplatin-Induced Hearing Loss” (J Med Chem, 2018).
Converted amounts (≈) assume the structure as drawn. Values belong to the molecule of their own block, whether it stands above or below them. The source made the active and inactive calls.

How the values were obtained:
[1] = Protection against cisplatin-induced cell death in neonatal mouse HEI-OC1 cells assessed as reduction in caspase-3/7 activity; format: functional
[2] = molecular target: CDK2/Cyclin A2 (Homo sapiens, UniProt P24941); experiment: Inhibition of C-terminal His6-tagged human full length CDK2/N-terminal GST-tagged human full length Cyclin A using histone H1 and [gamma-32P]-ATP incubated for 30 mins by phosphorimage based assay; format: protein-complex assay
[3] = test system: Spiral organ of cochlea; experiment: Protection against cisplatin-induced toxicity in P3 mouse cochlear explants assessed as increase in outer hair cell count at 150 nM incubated for 24 hrs by phalloidin staining based confocal microscopy; format: functional, tissue-based
How it was run: (§1)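 P3 FVB mouse cochleae were cultured on filters in DMEM with 1% FBS and 50 μg/mL ampicillin, 37 °C, 5% CO2, for 1 d. They were pretreated with compound 1 h, then given cisplatin 150 μM plus compound for 1 d. Fixed in 4% PFA, phalloidin-stained, confocal imaged. OHCs counted per 160 μm; medium-only = full protection, cisplatin-only = none.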

[4] = molecular target: Cyclin-dependent kinase 7 (Homo sapiens) (UniProt P50613); experiment: Inhibition of human full length CDK7 expressed in mammalian expression system at 1 uM
Sequence of Cyclin-dependent kinase 7 (Homo sapiens) (P50613 whole entry): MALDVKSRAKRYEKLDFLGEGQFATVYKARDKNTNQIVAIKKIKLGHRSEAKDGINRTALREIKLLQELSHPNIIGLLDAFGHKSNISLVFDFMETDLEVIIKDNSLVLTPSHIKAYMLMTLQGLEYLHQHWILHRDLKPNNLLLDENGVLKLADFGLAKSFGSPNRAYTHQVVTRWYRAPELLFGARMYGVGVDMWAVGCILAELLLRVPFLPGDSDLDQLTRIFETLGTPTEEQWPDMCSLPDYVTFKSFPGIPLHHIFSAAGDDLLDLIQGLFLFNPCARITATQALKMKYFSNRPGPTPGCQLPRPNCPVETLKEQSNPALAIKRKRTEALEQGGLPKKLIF
How it was run: (§2)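 Competition binding screen at 1 μM over a 468-kinase panel. Kinases were T7-phage-tagged (grown in E. coli BL21-derived host) or produced in HEK-293 cells with DNA tags. They bound to immobilized biotinylated ligand beads with compound for 1 h at room temperature in SeaBlock/PBS/Tween/DTT buffer. Eluted kinase was quantified by qPCR.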

[5] = molecular target: Glycogen synthase kinase-3 alpha (Homo sapiens) (UniProt P49840); experiment: Inhibition of human full length GSK3alpha expressed in bacterial expression system at 1 uM; how it was run: as §2
Sequence of Glycogen synthase kinase-3 alpha (Homo sapiens) (P49840 2-483 limits assumed): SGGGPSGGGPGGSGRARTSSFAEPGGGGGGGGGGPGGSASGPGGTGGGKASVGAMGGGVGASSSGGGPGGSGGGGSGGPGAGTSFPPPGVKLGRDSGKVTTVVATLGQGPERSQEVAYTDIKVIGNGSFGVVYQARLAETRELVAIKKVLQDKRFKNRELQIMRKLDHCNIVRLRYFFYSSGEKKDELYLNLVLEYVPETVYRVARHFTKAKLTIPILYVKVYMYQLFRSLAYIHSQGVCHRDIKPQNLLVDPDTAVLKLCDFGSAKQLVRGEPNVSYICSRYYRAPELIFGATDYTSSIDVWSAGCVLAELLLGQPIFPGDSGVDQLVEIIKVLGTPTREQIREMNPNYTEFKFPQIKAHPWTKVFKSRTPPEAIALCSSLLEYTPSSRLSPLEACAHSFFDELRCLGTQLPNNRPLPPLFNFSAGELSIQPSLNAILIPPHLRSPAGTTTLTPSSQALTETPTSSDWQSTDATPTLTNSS

[6] = test system: Mus musculus; experiment: (§3) Protection against cisplatin-induced ototoxicity in adult FVB mouse assessed as hearing thresholds at 32 kHz dosed at 50 uM administered to each left ear by transtympanic injection dosed 1 hr before cisplatin injection and measured after 15 days; format: functional, organism-based
How it was run: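 P30 FVB mice under isoflurane received 5 μL compound in PBS + 0.5% DMSO into the left ear by transtympanic 33-gauge cannula; vehicle controls matched. Cisplatin i.p. 1 h later; one regimen added a second injection 24 h after cisplatin. Left-ear closed-field ABR thresholds at 8, 16, 32 kHz were taken before treatment and at day 15. Threshold shift is reported as mean ± SEM, paired 2-tailed t-test. Mice losing <10% bodyweight were excluded.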

[7] = Solubility of the compound in citrate phosphate buffered saline incubated for 18 hrs by UV spectroscopy; format: physicochemical; conditions: buffer
How it was run: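 A 10 mM DMSO stock was diluted into buffer and held 18 h at room temperature. It was then filtered and mixed 1:1 with 1-propanol. UV spectrum (250–500 nm) AUC was compared with a reference of stock in 1-propanol/isotonic citrate PBS. Triplicate.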

[8] = molecular target: Glycogen synthase kinase-3 beta (Homo sapiens) (UniProt P49841); experiment: Inhibition of human full length GSK3beta expressed in mammalian expression system at 1 uM; how it was run: as §2
Sequence of Glycogen synthase kinase-3 beta (Homo sapiens) (P49841 whole entry, looked up): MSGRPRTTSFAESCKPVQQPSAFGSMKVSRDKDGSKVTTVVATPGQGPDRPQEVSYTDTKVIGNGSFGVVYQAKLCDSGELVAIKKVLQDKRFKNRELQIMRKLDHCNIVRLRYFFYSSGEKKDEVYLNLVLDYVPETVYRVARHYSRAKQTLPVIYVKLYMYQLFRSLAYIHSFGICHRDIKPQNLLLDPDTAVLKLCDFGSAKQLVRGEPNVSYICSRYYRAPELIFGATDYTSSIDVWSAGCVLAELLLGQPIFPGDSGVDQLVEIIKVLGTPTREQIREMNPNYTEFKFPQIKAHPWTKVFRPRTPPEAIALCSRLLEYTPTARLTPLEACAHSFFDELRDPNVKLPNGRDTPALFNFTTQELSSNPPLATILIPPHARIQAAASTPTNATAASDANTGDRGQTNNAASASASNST

[9] = test system: Mus musculus; experiment: Protection against cisplatin-induced ototoxicity in adult FVB mouse assessed as reduction in outer hair cell loss in middle basal turn at 32 kHz dosed at 50 uM administered to each left ear by transtympanic injection dosed 1 hr before cisplatin injection and measured after 15 days; format: functional, organism-based
How it was run: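 After day-15 ABR, cochleae were harvested from transtympanically dosed, cisplatin-treated adult FVB mice. Organ of Corti was stained with phalloidin, anti-parvalbumin and DAPI. OHCs were counted per 160 μm in the 32-kHz (middle basal turn) region. Mean ± SEM, paired 2-tailed t-test.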

[10] = test system: Mus musculus; experiment: as §3, with “reduction in auditory brainstem response threshold elevation by measuring ABR threshold shits” for “hearing thresholds”; format: functional
How it was run: (§4)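 P30 FVB mice under isoflurane got a single 5 μL transtympanic injection (50 μM in saline with 0.5% DMSO, or vehicle) into the left ear. Cisplatin was given i.p. 1 h later. Closed-field left-ear ABR thresholds were taken before treatment and at day 15. Shift is post minus pre. Mice losing <10% bodyweight were excluded. Mean ± SEM, paired 2-tailed t-test.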

[11] = test system: Mus musculus; experiment: Toxicity in adult FVB mouse at 2 to 50 uM dosed to each left ear by transtympanic injection after 15 days; format: organism-based; conditions: in vivo, other, 360 h
How it was run: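 Adult FVB mice, blinded and randomized, received transtympanic left-ear 2, 10 or 50 μM compound or vehicle (PBS + 0.5% DMSO, 5 μL). Dosing was a single injection, or two injections 24 h apart in one series. Three to four mice per group. ABRs were recorded at 8, 16, 32 kHz after 15 days.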

[12] = test system: Spiral organ of cochlea; experiment: Protection against cisplatin-induced toxicity in P3 mouse cochlear explants assessed as increase in outer hair cell count at 100 to 500 nM incubated for 24 hrs by phalloidin staining based confocal microscopy; format: functional, tissue-based; how it was run: as §1
[13] = test system: Spiral organ of cochlea; experiment: Protection against cisplatin-induced toxicity in P3 mouse cochlear explants assessed as increase in outer hair cell count incubated for 24 hrs by phalloidin staining based confocal microscopy; format: functional, tissue-based
[14] = test system: Mus musculus; experiment: as §3, with “reduction in auditory brainstem response threshold elevation by measuring ABR threshold shits” for “hearing thresholds”, “16” for “32”; format: functional; how it was run: as §4
[15] = Mus musculus, HEI-OC1, read-out: EC50

Compound: Cc1ccc(C(=O)Nc2c(C(=O)N(C)C)nn(C)c2C)cc1
EC50 [1]: Not Active

IC50 [2]: 0.76 µM
Compound: O=C(NC1CCN(C(=O)c2c(Cl)cccc2Cl)CC1)c1n[nH]cc1NC(=O)c1c(Cl)cccc1Cl
EC50 [1, 15]: 0.459 µM | Activity [3]: inactive

Compound: O=C(Nc1ccc(F)cc1)c1n[nH]cc1NC(=O)c1c(F)cccc1F
Activity [3]: inactive

Compound: Cc1ncc(-c2ccnc(Nc3ccc(S(C)(=O)=O)cc3)n2)n1C(C)C [AZD-5438]
inhibition [4]: Active | inhibition [5]: Active | Activity [6]: Active | solubility [7]: 68.8 µM (≈ 25.6 µg/mL) | inhibition [8]: Active | Activity [9]: Active | Activity [10]: 14 dB | Activity [11]: Non-Toxic

Compound: Cn1cc(NC(=O)c2ccc(Cl)cc2Cl)c(C(=O)NCCc2ccco2)n1
EC50 [1]: Not Active

Compound: O=C(NC1CCNCC1)c1n[nH]cc1NC(=O)c1c(F)cccc1F
EC50 [1, 15]: 22.5 µM

Compound: CCCNC(=O)c1c(NC(=O)c2cc(S(=O)(=O)N3CCCC3)c(Cl)cc2Cl)cnn1C
EC50 [1]: Not Active

inhibition [4]: Active | inhibition [5]: Active | inhibition [8]: Active
Compound: O=C(NC1CCNCC1)c1n[nH]cc1NC(=O)c1c(Cl)cccc1Cl
Activity [12]: inactive

Compound: O=C(Nc1c[nH]nc1C(=O)Nc1ccc(F)cc1)c1ccccc1
EC50 [1, 15]: > 33.2 µM

IC50 [2]: > 10 µM
Compound: CCn1cc(NC(=O)c2ccc(Cn3cc(Cl)cn3)cc2)c(C(=O)NC2CCCC2)n1
EC50 [1, 15]: 5.04 µM

Compound: O=C(Cc1ccccc1)Nc1c[nH]nc1C(=O)Nc1ccc(F)cc1
EC50 [1, 15]: > 32.7 µM

Compound: O=C(Nc1ccc(F)cc1)c1n[nH]cc1NC(=O)C1CCCCC1
EC50 [1, 15]: > 32.2 µM

Compound: CCn1cc(NC(=O)c2c(F)cccc2F)c(C(=O)NCC(C)C)n1
EC50 [1]: Not Active

Compound: O=C(N[C@H]1CCCNC1)c1n[nH]cc1NC(=O)c1c(F)cccc1F
EC50 [1, 15]: > 37.9 µM

Compound: NS(=O)(=O)c1ccc(N/N=C2\C(=O)Nc3ccc(Br)cc32)cc1
EC50 [1, 15]: 0.127 µM | EC50 [13]: 1 µM

Compound: CNC(=O)c1nn(C)cc1NC(=O)c1ccccc1Cl
EC50 [1]: Not Active

Compound: CCC(Nc1nccc(-c2ccccn2)n1)c1ccc(S(C)(=O)=O)cc1 (stereo not given)
EC50 [1]: Not Active

Compound: Cn1ncc(NC(=O)c2n[nH]cc2Cl)c1C(=O)N1CCCCC1
EC50 [1]: Not Active

Compound: CCCNC(=O)c1c(NC(=O)c2cc(S(=O)(=O)N(C)C)c(Cl)cc2Cl)cnn1C
EC50 [1]: Not Active

Compound: CN[C@@H]1CCN(C(=O)c2ccc(Nc3ncc(F)c(-c4cnc(C)n4C(C)C)n3)cc2)C1
EC50 [1]: Not Active

IC50 [2]: > 10 µM
Compound: CCn1cc(NC(=O)c2ccc(Cl)cc2Cl)c(C(=O)Nc2ccccc2)n1
EC50 [1, 15]: 31.1 µM

inhibition [4]: Active | inhibition [5]: Active | inhibition [8]: Active
Compound: O=C1Cc2c([nH]c3ccc(Br)cc23)-c2ccccc2N1 [KENPAULLONE]
EC50 [1, 15]: 0.349 µM | EC50 [13]: 0.15 µM

Compound: O=C(NC1CCCCC1)c1n[nH]cc1NC(=O)c1c(F)cccc1F
EC50 [1, 15]: > 27.3 µM

Compound: CCn1ccnc1CN(C)c1nccc(-c2ccc(C)nc2C)n1
EC50 [1]: Not Active

Compound: O=C(N[C@H]1CC[C@H](O)CC1)c1n[nH]cc1NC(=O)c1c(F)cccc1F
Activity [3]: Active | inhibition [4]: Active | inhibition [5]: Active | inhibition [8]: Active | Activity [9]: inactive | Activity [14]: 10 dB | Activity [11]: Non-Toxic
